Most compounds without a hit are left out; they make up all but 4.6% or so of the library.
OX1R antag-1: antagonists of human orexin 1 receptor (OX1R); inhibition, % at 6.6 µM; OX1R-expressing cells, FRET antagonist read-out; actives 1.8% (n = 330,000); in the data active = inhibition mostly above about 38%, no sharp cut-off; inactive = mostly below about 40%;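 note: 0% = agonist challenge alone and 100% = reference antagonist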
TAAR1 agonist: human TAAR1 agonists, primary screen, Fluo-8 calcium fluorescence, CHO RD-HGA16 cells; Trace amine-associated receptor 1 (Homo sapiens), Q96RJ0; vehicle wells 0%, saturating PEA agonist 100%; activation, % at 3 µM; actives 0.99% (n = 360,000);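 active = activation above the mean activation of all test compounds in the run plus 3 SD, cut at about 38% in these data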
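System: CHO-derived RD-HGA16 cells with stable Gα16 and human TAAR1 / Times: 17-24 h plating, Fluo-8 75 min 37 °C, 30 min RT / Technique: calcium-sensitive Fluo-8 signal, excitation 470-495, emission 515-575 nm / Measure: % activation relative to PEA EC100 response / Benchmarks: DMSO and PEA EC100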
TAAR1 antagonist: human TAAR1 antagonists, primary screen, Fluo-8 calcium fluorescence, CHO RD-HGA16 cells; Trace amine-associated receptor 1 (Homo sapiens), Q96RJ0; antagonist; inhibition, % at 3 µM; actives 1.5% (n = 360,000);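 active = inhibition above a per-plate cutoff, the mean inhibition of test compounds on that plate plus 3 SD, cut at about 49% in these data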;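 note: 0% = DMSO plus EC80 beta-PEA response and 100% = DMSO alone without agonist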
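test system = CHO RD-HGA16 cells bearing hTAAR1 | replication = singlicate | controls = DMSO-only wells and EC80 β-PEA-stimulated wells | reagent = EC80 β-phenethylamine stimulus | read-out basis = percent inhibition of PEA-evoked calcium signal, max/basal emission ratio | schedule = seeding 17-24 h prior, 75-min 37 °C, 30-min RT dye loading | signal = kinetic Fluo-8 calcium fluorescence measurement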
OX1R antag-2: OX1R (HCRTR1) antagonists, primary screen, fluorescence, CHO/OX1R cells, Fluo-8 calcium, orexin A. actives 0.43% (n = 330,000). inhibition, % at 5 µM. AID 434989, 2010. Fluo-8 calcium fluorescence;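 active = inhibition above its plate's threshold, mean inhibition of all tested compounds on the plate plus 3 SD, cut at about 37% in these data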;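 note: 0% = orexin A challenge wells and 100% = SB-334867-A antagonist wells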
GPR7 antagonist: GPR7 receptor antagonists, primary screen, cell-based, fluorescence, single concentration; actives 1.1% (n = 290,000); inhibition, % at 4.4 µM; GPR7-expressing cells, fluorescence antagonist assay; AID 1861, 2009; Neuropeptides B/W receptor type 1 (Homo sapiens), P48145; in the data active = inhibition above about 16%, passing the limit was not always enough;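 note: cells stimulated with the agonist NPW; 0% = agonist with vehicle and 100% = vehicle without agonist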
Target sequence (P48145 whole entry, looked up): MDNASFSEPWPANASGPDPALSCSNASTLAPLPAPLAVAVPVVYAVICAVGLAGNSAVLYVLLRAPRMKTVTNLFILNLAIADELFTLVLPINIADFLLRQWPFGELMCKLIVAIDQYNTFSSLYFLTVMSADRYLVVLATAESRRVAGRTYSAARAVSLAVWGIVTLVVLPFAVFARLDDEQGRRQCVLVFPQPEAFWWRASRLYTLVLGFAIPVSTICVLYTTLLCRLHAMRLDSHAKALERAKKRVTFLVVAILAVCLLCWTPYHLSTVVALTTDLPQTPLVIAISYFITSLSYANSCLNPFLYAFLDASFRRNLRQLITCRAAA
CHO parental Ca: ATP-evoked calcium signal inhibitors, parental CHO, primary screen, counter-screen for OX1R antagonist project, cell-based, fluorescence, Fluo-8 calcium dye; AID 463079, 2010; actives 0.63% (n = 330,000); inhibition, % at 5.6 µM; parental CHO-K1, ATP-induced calcium, Fluo-8 fluorescence;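 active = inhibition above that plate's mean sample inhibition plus 3 SD, cut at about 26% in these data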;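 note: 0% = ATP-challenged DMSO wells and 100% = DMSO wells without ATP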
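Test system: untransfected parental CHO cell line; also added: ATP stimulus; dosing: 5.6 µM, single dose; signal: calcium-sensitive Fluo-8 fluorescence; measure: percent inhibition of ATP-evoked calcium rise, normalized to controls; benchmarks: low control ATP plus DMSO, high control DMSO only; replication: one well per compound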
Numbers without * were called inactive; / = not tested or not shown.

SMILES	OX1R antag-1	TAAR1 agonist	TAAR1 antagonist	OX1R antag-2	GPR7 antagonist	CHO parental Ca
NC(=O)C[C@@H]1NC(=O)c2cc([N+](=O)[O-])cc(F)c2NCCCC[C@@H](C(N)=O)NC(=O)[C@H](CO)NC1=O	/	9.7	-9.1	/	0.9	/
C=CCC[C@@H](Cc1ccc(F)cc1)C(=O)OC[C@@H](NC(=O)[C@H](CC=C)CC(=O)N(CCO)Cc1ccccc1)c1ccccc1	34.2	4.2	60.8*	48.7	/	-1.7
COCOCCn1cc(CN2CCS(=O)(=O)N(Cc3ccc(-c4ccc(Cl)nc4)cc3)C(CC(C)C)C2=O)nn1 (centres undefined)	/	12.3	48.8*	/	/	/
COC(=O)CSc1nc(-c2ccccc2)nc2ccc(F)cc12	16.9	8.8	-7.5	-32.8	-5.5	-20.1
COc1ccc(CCNC2CC(=O)N(CCc3ccccc3)C2=O)cc1OC (centres undefined)	6.9	-1.2	8.5	-33.0	0.2	-15.4
COc1ccc(C(=O)NC(C)CCCC(C)(C)O)cc1OC1CCN(C(C)=O)CC1 (centres undefined)	/	5.0	-17.0	/	-5.3	/
CCN(C(=O)c1cc2c(s1)-c1ccccc1S(=O)(=O)C2)c1cc(OC)ccc1OC	-2.9	1.0	-2.8	-27.1	0.3	-6.1
C=CCSc1nc(C)cc(C(=O)OCC)c1C#N	5.0	-2.4	-53.9	-35.0	-20.1	-14.3
Cc1ccc(NC2=C(Cl)C(=O)OC2OC(=O)c2ccccc2)c(C)c1 (centres undefined)	12.1	2.8	11.9	-2.7	-1.6	-1.4
N#Cc1c(SC(C(=O)O)c2ccccc2)nc2c(c1-c1cccs1)CCCC2 (centres undefined)	33.0	37.9*	-9.7	-27.2	-8.4	-20.2
O=C(Nc1ccc2c(c1)OCO2)c1c(Cl)nc2sccn12	58.1*	3.9	-8.0	-15.7	-15.4	-31.0
Cc1ccc(S(=O)(=O)Nc2ccncc2)c(C)c1	4.6	2.9	-2.6	-7.3	-4.3	-9.7
Cc1ccccc1-c1cc(C(=O)Nc2sc(C(=O)OC(C)C)c(C)c2C#N)c2ccccc2n1	45.4*	15.9	24.9	-10.7	-13.8	0.5
c1ccc(CNc2nc(NCc3ccccc3)c3ccccc3n2)cc1	6.7	/	/	89.3*	74.1*	74.9*
O=C(c1cc2nc(-c3ccc(F)cc3)cc(C(F)(F)F)n2n1)N1CCCCC1c1cccnc1 (centres undefined)	17.8	-0.6	18.6	-2.3	-25.1	41.9*
COc1ccc(N2CCN(C(=O)COC(=O)CCOc3ccccc3C)CC2)cc1	16.0	6.1	-14.6	-18.2	/	-18.0
Cc1ccc(SCC(=O)OCC(=O)N(C)CC(=O)Nc2ccc(F)cc2)cc1C	16.9	112.7*	42.4	-25.7	/	-24.8
O=C(COC(=O)c1ccc(Br)o1)Nc1ccc(Br)cc1	-3.5	40.4*	9.4	-1.8	/	2.6
CC(NS(=O)(=O)OCC(Cl)(Cl)Cl)c1ccc(C(C)(C)C)cc1 (centres undefined)	49.8	9.2	51.9*	42.2	-9.3	64.1*
O=C(Nc1nccs1)c1cn(-c2ccccc2)nc1-c1ccncc1	12.0	37.9*	39.3	-50.3	-8.3	-31.8
C=CCCN1[C@@H](Cc2ccccc2)COc2ccccc2S1(=O)=O	/	0.4	18.9	/	/	/
CSc1ccc(S(=O)(=O)NCC(=O)OCC(=O)N(C)Cc2ccccc2)cc1[N+](=O)[O-]	51.3*	4.0	11.7	-21.9	/	-9.1
O=C(Nc1ccc(Cl)cc1)Nc1ccc(Cl)c(Cl)c1	43.3*	18.4	65.6*	84.3*	/	79.4*
C/C(=N\NC(=O)c1ccccc1)c1ccc(N2CCOCC2)cc1	14.6	-0.8	4.0	-3.3	6.0	5.3
N/C(Cc1cccc2ccccc12)=N\OC(=O)c1cccs1	11.1	/	/	-9.1	-1.9	-7.7

Screens (PubChem)
